Active and inactive are the calls of the source. The calls are words filed in the database; no cut-off is given here.
How the values were obtained:
[1] = molecular target: P2Y purinoceptor 2 (Homo sapiens, UniProt P41231); assay: Antagonist activity at human P2Y2 receptor transfected in human 1321N1 cells assessed as inhibition of UTP-activated intracellular calcium mobilization preincubated for 30 mins followed by UTP addition by fluo-4-dye based fluorescence assay; assay type: functional, cell-based
Method in brief: (§1)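 1321N1 astrocytoma cells stably expressing the human P2Y subtype, grown in DMEM with 10 % FCS and 200 μg/mL G418 at 37 °C. Plated 50,000 cells/well about 24 h before testing. Cells loaded with fluo-4 AM for 1 h, then placed in HBSS and preincubated 30 min with compound. Agonist was injected at about EC80: ADP 500 nM (P2Y1), UTP 500 nM (P2Y2, P2Y4), UDP 750 nM (P2Y6). Fluorescence read at ex 488/em 525 nm. At least three independent experiments in duplicate. IC50 obtained by nonlinear regression.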

[2] = molecular target: T1, P2Y purinoceptor 12 (Homo sapiens, UniProt Q9H244); assay: Antagonist activity at human P2Y12 receptor expressed in CHO cells assessed as inhibition of 2-MeSADP-induced beta-arrestin translocation preincubated for 30 mins followed by 2-MeSADP addition measured after 90 mins by luminescence-based topcount method; assay type: cell-based
[3] = molecular target: T2, P2Y purinoceptor 4 (Homo sapiens, UniProt P51582); assay: Antagonist activity at human P2Y4 receptor transfected in human 1321N1 cells assessed as inhibition of UTP-activated intracellular calcium mobilization preincubated for 30 mins followed by UTP addition by fluo-4-dye based fluorescence assay; assay type: functional, cell-based; method in brief: as §1
[4] = molecular target: P2Y purinoceptor 6 (Homo sapiens, UniProt Q15077); assay: Antagonist activity at human P2Y6 receptor transfected in human 1321N1 cells assessed as inhibition of UDP-activated intracellular calcium mobilization preincubated for 30 mins followed by UDP addition by fluo-4-dye based fluorescence assay; assay type: functional, cell-based; method in brief: as §1
[5] = molecular target: T2, P2Y purinoceptor 4; assay: Non-competitive antagonist activity at human P2Y4 receptor transfected in human 1321N1 cells assessed as inhibition of UTP-activated intracellular calcium mobilization at 15 uM preincubated for 30 mins followed by UTP addition by fluo-4-dye based fluorescence assay; assay type: functional, cell-based
Method in brief: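 Fluo-4-loaded 1321N1 cells stably expressing human P2Y4 were preincubated 30 min with fixed antagonist concentrations up to 15 μM in HBSS. Full UTP concentration-response curves were then recorded by injecting UTP and reading fluorescence immediately (ex 488/em 525 nm). The mode of antagonism was judged from depression of the maximum versus rightward shift. EC50 values were compared by unpaired t-test.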

[6] = molecular target: P2Y purinoceptor 1 (Homo sapiens, UniProt P47900); assay: Antagonist activity at human P2Y1 receptor transfected in human 1321N1 cells assessed as inhibition of ADP-activated intracellular calcium mobilization preincubated for 30 mins followed by ADP addition by fluo-4-dye based fluorescence assay; assay type: functional, cell-based; method in brief: as §1
[7] = molecular target: T1, P2Y purinoceptor 12; assay: Competitive antagonist activity at human P2Y12 receptor expressed in CHO cells assessed as forskolin/ 2-methylthio-ADP-induced cAMP production preincubated for 10 mins followed 2-methylthio-ADP addition measured after 3.5 hrs by luciferase reporter gene assay; assay type: functional, cell-based; details: read-out: pA2 (converted)

T1 sequence (Q9H244 whole entry): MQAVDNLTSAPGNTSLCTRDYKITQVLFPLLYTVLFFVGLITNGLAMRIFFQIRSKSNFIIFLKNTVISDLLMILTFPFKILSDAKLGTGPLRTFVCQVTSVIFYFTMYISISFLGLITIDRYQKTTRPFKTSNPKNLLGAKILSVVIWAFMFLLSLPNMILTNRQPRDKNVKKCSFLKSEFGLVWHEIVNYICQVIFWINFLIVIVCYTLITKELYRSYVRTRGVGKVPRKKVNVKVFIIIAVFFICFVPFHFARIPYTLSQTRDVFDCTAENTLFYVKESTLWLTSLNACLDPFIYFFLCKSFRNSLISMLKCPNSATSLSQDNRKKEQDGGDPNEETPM
T2 sequence (P51582 whole entry): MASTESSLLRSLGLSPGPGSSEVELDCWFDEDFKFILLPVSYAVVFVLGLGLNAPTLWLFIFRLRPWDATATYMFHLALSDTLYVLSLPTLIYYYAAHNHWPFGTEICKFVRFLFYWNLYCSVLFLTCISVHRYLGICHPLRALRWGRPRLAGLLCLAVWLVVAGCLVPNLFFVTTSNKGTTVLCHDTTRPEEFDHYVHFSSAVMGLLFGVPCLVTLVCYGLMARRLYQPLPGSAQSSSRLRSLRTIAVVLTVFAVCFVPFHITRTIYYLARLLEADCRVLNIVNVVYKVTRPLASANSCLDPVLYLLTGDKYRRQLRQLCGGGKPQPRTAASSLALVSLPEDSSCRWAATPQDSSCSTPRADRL
Chain of P2Y purinoceptor 1 (P47900 whole entry): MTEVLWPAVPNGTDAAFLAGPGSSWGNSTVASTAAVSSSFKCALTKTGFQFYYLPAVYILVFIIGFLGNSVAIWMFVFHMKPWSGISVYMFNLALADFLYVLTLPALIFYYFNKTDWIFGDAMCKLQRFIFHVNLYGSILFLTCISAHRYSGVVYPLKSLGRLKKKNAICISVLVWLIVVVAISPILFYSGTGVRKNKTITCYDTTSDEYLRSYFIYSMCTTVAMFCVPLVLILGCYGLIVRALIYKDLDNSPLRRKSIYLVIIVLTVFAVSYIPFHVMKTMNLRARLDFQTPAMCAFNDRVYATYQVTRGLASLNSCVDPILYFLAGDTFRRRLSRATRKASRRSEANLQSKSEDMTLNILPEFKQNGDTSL
Chain of P2Y purinoceptor 2 (P41231 whole entry): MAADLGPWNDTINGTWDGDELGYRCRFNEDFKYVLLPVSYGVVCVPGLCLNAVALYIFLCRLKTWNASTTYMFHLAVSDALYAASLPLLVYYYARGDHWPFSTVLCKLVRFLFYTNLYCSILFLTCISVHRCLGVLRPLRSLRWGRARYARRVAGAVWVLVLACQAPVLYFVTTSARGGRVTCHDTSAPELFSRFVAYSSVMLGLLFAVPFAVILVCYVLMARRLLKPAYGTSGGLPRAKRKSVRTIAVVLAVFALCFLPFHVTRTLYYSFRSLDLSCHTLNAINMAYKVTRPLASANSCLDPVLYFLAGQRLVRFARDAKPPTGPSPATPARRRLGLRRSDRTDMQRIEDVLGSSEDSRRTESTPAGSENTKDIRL
Chain of P2Y purinoceptor 6 (Q15077 whole entry): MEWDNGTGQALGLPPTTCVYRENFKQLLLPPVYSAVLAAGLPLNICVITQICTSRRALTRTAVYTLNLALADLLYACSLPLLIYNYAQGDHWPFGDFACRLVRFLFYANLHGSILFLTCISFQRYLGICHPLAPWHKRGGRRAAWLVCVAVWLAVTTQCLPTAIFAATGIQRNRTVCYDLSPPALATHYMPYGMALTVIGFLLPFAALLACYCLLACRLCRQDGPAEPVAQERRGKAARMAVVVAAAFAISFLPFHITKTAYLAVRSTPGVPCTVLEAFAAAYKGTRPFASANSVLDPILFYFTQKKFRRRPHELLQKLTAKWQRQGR

Row | SMILES | IC50 [1] [µM] | IC50 [2] [µM] | IC50 [3] [µM] | IC50 [4] [µM] | inhibition [5] | IC50 [6] [µM] | Kb [7] [µM]
1 | Cc1ccc(Sc2ccc(Nc3cc(S(=O)(=O)O)c(N)c4c3C(=O)c3ccccc3C4=O)cc2)c(C)c1 | 8.54 | 2.41 | 0.233 | 12.5 | Active | 5.48 | 
2 | Nc1c(S(=O)(=O)O)cc(Nc2ccc(Nc3ccccc3)c(S(=O)(=O)O)c2)c2c1C(=O)c1ccccc1C2=O |  |  |  |  |  |  | 0.000158

Reference: ChEMBL document CHEMBL4007497, “Development of Potent and Selective Antagonists for the UTP-Activated P2Y4 Receptor” (J Med Chem, 2017)
